Assay results: ChEMBL document CHEMBL2163188, “Discovery of piragliatin--first glucokinase activator studied in type 2 diabetic patients” (J Med Chem, 2012)

Molecular target: T1, Hexokinase-4 (Homo sapiens) (UniProt P35557)
T1 sequence (whole entry): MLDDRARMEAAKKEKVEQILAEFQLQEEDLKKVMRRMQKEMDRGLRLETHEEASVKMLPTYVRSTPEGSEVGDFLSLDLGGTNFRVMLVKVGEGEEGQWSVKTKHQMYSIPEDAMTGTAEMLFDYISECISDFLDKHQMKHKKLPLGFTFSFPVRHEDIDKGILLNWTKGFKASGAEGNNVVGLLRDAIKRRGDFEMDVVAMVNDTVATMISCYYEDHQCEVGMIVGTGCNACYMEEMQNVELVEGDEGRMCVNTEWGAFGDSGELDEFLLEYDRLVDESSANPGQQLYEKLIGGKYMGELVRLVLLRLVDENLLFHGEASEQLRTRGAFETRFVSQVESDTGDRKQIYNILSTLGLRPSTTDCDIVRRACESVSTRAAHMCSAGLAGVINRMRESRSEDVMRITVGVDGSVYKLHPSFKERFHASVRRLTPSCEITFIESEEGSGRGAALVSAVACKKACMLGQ
Test: Activation of human recombinant glucokinase assessed as concentration required for 1.5 fold increase in enzymatic activity
In short: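 Human recombinant GK; activator at fixed concentrations from ∼0.010 to 30 μM, each in duplicate, with glucose held at 5 mM. SC1.5 is the activator concentration giving a 1.5-fold rise in enzymatic activity over untreated GK. Assay CV was about 15%.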

Activity [µM] | SMILES
0.188 | CS(=O)(=O)c1ccc(C(CC2CCCC2)C(=O)Nc2nccs2)cc1C#N (racemic)
0.068 | CS(=O)(=O)c1ccc(C(CC2CCCC2)C(=O)Nc2nccs2)cc1C(F)(F)F (racemic)
0.119 | CS(=O)(=O)c1ccc(C(CC2CCCC2)C(=O)Nc2nccs2)cc1Cl (racemic)
